# System: Fibroblast
# Experiment: Multiplex assay against human fibroblast
# Assay type: toxicity, cell-based
# Outline: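 Values for tubulin, mitochondrial-mass and membrane-permeability phenotypes are per cents of cells with healthy nuclei. These cells were identified by CellPathfinder machine-learning gating of live cells that had been stained at seeding with Hoechst33342, BioTracker Green Microtubule Cytoskeleton Dye, MitoTracker Red and Annexin V Alexa Fluor 680 and imaged on a CQ1 microscope at 37°C and 5% CO2 after compound addition. The gating first set Hoechst high-intensity objects apart from normal cells, then split normal cells into healthy, pyknosed or fragmented nuclei, and pyknosed cells into mitotic or apoptotic.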
# [1] = 12 h, 1 µM, compound concentration 1 uM, replicate 1
# [2] = 12 h, 1 µM, compound concentration 1 uM, replicate 2
# [3] = 12 h, 10 µM, compound concentration 10 uM, replicate 1
# [4] = 12 h, 10 µM, compound concentration 10 uM, replicate 2
# [5] = 24 h, 1 µM, compound concentration 1 uM, replicate 1
# [6] = 24 h, 1 µM, compound concentration 1 uM, replicate 2
# [7] = 24 h, 10 µM, compound concentration 10 uM, replicate 1
# [8] = 24 h, 10 µM, compound concentration 10 uM, replicate 2
# [9] = 48 h, 1 µM, compound concentration 1 uM, replicate 1
# [10] = 48 h, 1 µM, compound concentration 1 uM, replicate 2
# [11] = 48 h, 10 µM, compound concentration 10 uM, replicate 1
# [12] = 48 h, 10 µM, compound concentration 10 uM, replicate 2
compound,measurement,setting,value
CCCCCC(O)/C=C/[C@H]1C(=O)CC(O)C1C/C=C\CCCC(=O)O (some centres undefined),Population Apoptotic (%),[1],52%
same,Population Fragmented Nuclei (%),[1],24%
same,Population Healthy Nuclei (%),[1],65%
same,Population Hoechst High Intensity Objects (%),[1],1%
same,Population Membrane Permeable-Phenotype (%),[1],0%
same,Population Mitochondria Different-Phenotype (%),[1],4%
same,Population Mitotic Cells (%),[1],47%
same,Population Normal (%),[1],98%
same,Population Pyknosed Nuclei (%),[1],10%
same,Population Tubulin-Different-Phenotype (%),[1],19%
same,Total Cell Count,[1],172
same,Population Apoptotic (%),[2],50%
same,Population Fragmented Nuclei (%),[2],40%
same,Population Healthy Nuclei (%),[2],41%
same,Population Hoechst High Intensity Objects (%),[2],2%
same,Population Membrane Permeable-Phenotype (%),[2],7%
same,Population Mitochondria Different-Phenotype (%),[2],20%
same,Population Mitotic Cells (%),[2],50%
same,Population Normal (%),[2],97%
same,Population Pyknosed Nuclei (%),[2],18%
same,Population Tubulin-Different-Phenotype (%),[2],52%
same,Total Cell Count,[2],169
same,Population Apoptotic (%),[3],42%
same,Population Fragmented Nuclei (%),[3],16%
same,Population Healthy Nuclei (%),[3],69%
same,Population Hoechst High Intensity Objects (%),[3],0%
same,Population Membrane Permeable-Phenotype (%),[3],0%
same,Population Mitochondria Different-Phenotype (%),[3],1%
same,Population Mitotic Cells (%),[3],57%
same,Population Normal (%),[3],99%
same,Population Pyknosed Nuclei (%),[3],13%
same,Population Tubulin-Different-Phenotype (%),[3],16%
same,Total Cell Count,[3],139
same,Population Apoptotic (%),[4],34%
same,Population Fragmented Nuclei (%),[4],20%
same,Population Healthy Nuclei (%),[4],56%
same,Population Hoechst High Intensity Objects (%),[4],2%
same,Population Membrane Permeable-Phenotype (%),[4],3%
same,Population Mitochondria Different-Phenotype (%),[4],7%
same,Population Mitotic Cells (%),[4],65%
same,Population Normal (%),[4],97%
same,Population Pyknosed Nuclei (%),[4],23%
same,Population Tubulin-Different-Phenotype (%),[4],41%
same,Total Cell Count,[4],101
same,Population Apoptotic (%),[5],35%
same,Population Fragmented Nuclei (%),[5],20%
same,Population Healthy Nuclei (%),[5],70%
same,Population Hoechst High Intensity Objects (%),[5],0%
same,Population Membrane Permeable-Phenotype (%),[5],0%
same,Population Mitochondria Different-Phenotype (%),[5],2%
same,Population Mitotic Cells (%),[5],64%
same,Population Normal (%),[5],99%
same,Population Pyknosed Nuclei (%),[5],8%
same,Population Tubulin-Different-Phenotype (%),[5],21%
same,Total Cell Count,[5],169
same,Population Apoptotic (%),[6],50%
same,Population Fragmented Nuclei (%),[6],41%
same,Population Healthy Nuclei (%),[6],50%
same,Population Hoechst High Intensity Objects (%),[6],1%
same,Population Membrane Permeable-Phenotype (%),[6],4%
same,Population Mitochondria Different-Phenotype (%),[6],10%
same,Population Mitotic Cells (%),[6],50%
same,Population Normal (%),[6],98%
same,Population Tubulin-Different-Phenotype (%),[6],47%
same,Total Cell Count,[6],184
same,Population Apoptotic (%),[7],61%
same,Population Fragmented Nuclei (%),[7],17%
same,Population Healthy Nuclei (%),[7],72%
same,Population Hoechst High Intensity Objects (%),[7],2%
same,Population Membrane Permeable-Phenotype (%),[7],1%
same,Population Mitochondria Different-Phenotype (%),[7],3%
same,Population Mitotic Cells (%),[7],38%
same,Population Normal (%),[7],97%
same,Population Pyknosed Nuclei (%),[7],9%
same,Population Tubulin-Different-Phenotype (%),[7],21%
same,Total Cell Count,[7],138
same,Population Apoptotic (%),[8],33%
same,Population Fragmented Nuclei (%),[8],18%
same,Population Healthy Nuclei (%),[8],59%
same,Population Hoechst High Intensity Objects (%),[8],4%
same,Population Membrane Permeable-Phenotype (%),[8],3%
same,Population Mitochondria Different-Phenotype (%),[8],1%
same,Population Mitotic Cells (%),[8],66%
same,Population Normal (%),[8],95%
same,Population Pyknosed Nuclei (%),[8],21%
same,Population Tubulin-Different-Phenotype (%),[8],29%
same,Total Cell Count,[8],101
same,Population Apoptotic (%),[9],50%
same,Population Fragmented Nuclei (%),[9],27%
same,Population Healthy Nuclei (%),[9],66%
same,Population Hoechst High Intensity Objects (%),[9],3%
same,Population Membrane Permeable-Phenotype (%),[9],0%
same,Population Mitochondria Different-Phenotype (%),[9],2%
same,Population Mitotic Cells (%),[9],50%
same,Population Normal (%),[9],96%
same,Population Pyknosed Nuclei (%),[9],5%
same,Population Tubulin-Different-Phenotype (%),[9],19%
same,Total Cell Count,[9],175
same,Population Apoptotic (%),[10],30%
same,Population Fragmented Nuclei (%),[10],47%
same,Population Healthy Nuclei (%),[10],46%
same,Population Hoechst High Intensity Objects (%),[10],2%
same,Population Membrane Permeable-Phenotype (%),[10],3%
same,Population Mitochondria Different-Phenotype (%),[10],7%
same,Population Mitotic Cells (%),[10],70%
same,Population Normal (%),[10],97%
same,Population Tubulin-Different-Phenotype (%),[10],42%
same,Total Cell Count,[10],186
same,Population Apoptotic (%),[11],63%
same,Population Fragmented Nuclei (%),[11],17%
same,Population Healthy Nuclei (%),[11],74%
same,Population Hoechst High Intensity Objects (%),[11],4%
same,Population Membrane Permeable-Phenotype (%),[11],0%
same,Population Mitochondria Different-Phenotype (%),[11],0%
same,Population Mitotic Cells (%),[11],36%
same,Population Normal (%),[11],95%
same,Population Pyknosed Nuclei (%),[11],8%
same,Population Tubulin-Different-Phenotype (%),[11],14%
same,Total Cell Count,[11],141
same,Population Apoptotic (%),[12],33%
same,Population Fragmented Nuclei (%),[12],30%
same,Population Healthy Nuclei (%),[12],61%
same,Population Hoechst High Intensity Objects (%),[12],0%
same,Population Membrane Permeable-Phenotype (%),[12],6%
same,Population Mitochondria Different-Phenotype (%),[12],3%
same,Population Mitotic Cells (%),[12],66%
same,Population Normal (%),[12],99%
same,Population Tubulin-Different-Phenotype (%),[12],47%
same,Total Cell Count,[12],104
